SMILES strings stand for the structures. Activity calls are given as the source filed them. The rule behind the calls is not given here. A value given as a limit tells only on which side of the number the result lay.

The source of these data is ChEMBL document CHEMBL3797076, “5-HT2 receptor affinity, docking studies and pharmacological evaluation of a series of 1,3-disubstituted thiourea derivatives” (Eur J Med Chem, 2016).

Series [1] has as its system Mus musculus. Kind of series: Antinociceptive activity in Albino Swiss mouse assessed as inhibition of acetic acid-induced writhing response at 0.1 ED50, ip administered 60 mins prior to test measured for 10 mins. In kind it is functional, organism-based. The method in brief:
(§1)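 Male Albino Swiss mice, i.p. dosing in 0.5% methylcellulose 60 min beforehand; 0.6% acetic acid injected i.p., writhing episodes counted for 10 min beginning 5 min after acid. Mean ± SEM; one-way ANOVA with Dunnett's test vs control.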
On the technique in general: Writhing tests count abdominal constrictions after an irritant is injected.

The target in series [2] is 5-hydroxytryptamine receptor 2A (Rattus norvegicus, UniProt P14842). Description: Displacement of [3H]ketanserin from 5HT2A receptor in Sprague-Dawley rat brain cortex incubated for 15 mins. Summed up:
(§2)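 Rat frontal cortex homogenized in 50 mM Tris-HCl, 0.5 mM EDTA, 10 mM MgCl2, pH 7.4, washed, resuspended with 0.1% ascorbate and pargyline. Triplicates: 5-HT2A used 0.4 nM [3H]ketanserin, cinanserin for nonspecific binding; 5-HT2C used 1 nM [3H]mesulergine, mianserin nonspecific, 100 nM spiperone added. 15 min at 37 C, glass-fiber filtration.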

In series [3] the target is T1, 5-hydroxytryptamine receptor 2C (Rattus norvegicus, UniProt P08909).
T1 sequence (P08909 whole entry): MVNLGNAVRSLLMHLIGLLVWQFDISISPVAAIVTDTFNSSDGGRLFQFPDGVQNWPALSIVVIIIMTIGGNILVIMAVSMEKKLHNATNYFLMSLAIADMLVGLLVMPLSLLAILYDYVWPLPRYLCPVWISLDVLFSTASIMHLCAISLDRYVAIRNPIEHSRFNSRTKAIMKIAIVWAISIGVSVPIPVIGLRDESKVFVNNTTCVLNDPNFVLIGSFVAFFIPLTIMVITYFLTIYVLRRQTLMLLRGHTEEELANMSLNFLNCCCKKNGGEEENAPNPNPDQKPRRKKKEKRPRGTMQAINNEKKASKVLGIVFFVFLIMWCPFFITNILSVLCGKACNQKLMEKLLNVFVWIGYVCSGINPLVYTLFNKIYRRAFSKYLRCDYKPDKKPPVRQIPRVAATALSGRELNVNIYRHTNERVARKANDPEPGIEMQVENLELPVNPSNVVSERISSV
Description: Displacement of [3H]mesulergine from 5HT2C receptor in Sprague-Dawley rat brain cortex incubated for 15 mins. The method in brief:
as §2
Background: Displacement assays read how much labelled ligand stays bound in the presence of the test substance.

Series [4] deals with Mus musculus. Description: Neurotoxicity in Albino Swiss mouse assessed as induction of myorelaxation at 0.0125 to 0.1 ED50, ip after 60 mins by chimney test. The conditions noted are these: in vivo, 1 h. Format: toxicity, organism-based.
Series [5] deals with Mus musculus. Kind of series: Neurotoxicity in Albino Swiss mouse assessed as induction of myorelaxation at 0.0125 to 0.1 ED50, ip after 60 mins by rotarod test. In kind it is toxicity, organism-based. The following applies: in vivo, 1 h. On the technique in general: In the rotarod test animals must keep their balance on a rotating rod.
For series [6], the system named is Mus musculus. Kind of series: Neurotoxicity in Albino Swiss mouse assessed as impairment in motor coordination at 0.0125 to 0.1 ED50, ip after 60 mins by chimney test. In kind it is toxicity, organism-based. The conditions noted are these: in vivo, 1 h.
The test system of series [7] is Mus musculus. Kind of series: Neurotoxicity in Albino Swiss mouse assessed as impairment in motor coordination at 0.0125 to 0.1 ED50, ip after 60 mins by rotarod test. The conditions noted are these: in vivo, 1 h. Format: toxicity, organism-based.
The test system of series [8] is Mus musculus. Description: Toxicity in ip dosed Albino Swiss mouse assessed as loss of righting reflex administered 60 mins before test measured up to 48 hrs. Format: organism-based. The following applies: in vivo. Summed up:
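Acute toxicity in male Albino Swiss mice by Litchfield-Wilcoxon method: ED50 for loss of righting reflex after i.p. dosing, observed at 15, 30, 60, 180 min and 24, 48 h.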

The test system of series [9] is Mus musculus. Kind of series: Toxicity in Albino Swiss mouse assessed as inhibition of spontaneous locomotor activity at 0.1 ED50, ip administered 60 mins before test measured for 30 mins by photoresistor actometer analysis. The conditions noted are these: in vivo, 0.5 h. Format: organism-based. The method in brief: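 Spontaneous locomotion of single male Albino Swiss mice recorded in two-beam photoresistor actometers as beam crossings for 30 min, beginning 60 min after i.p. compound (suspension in 0.5% methylcellulose).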

Series [10] relates to Mus musculus. Description: Inhibition of 5-HTP-induced head twitch response in Albino Swiss mouse at 0.1 ED50, ip administered 60 mins before 5-HTP injection relative to untreated control. Format: functional. The method in brief: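 Male Albino Swiss mice given compound i.p. (0.1 ED50, 0.5% methylcellulose) 60 min before the test; L-5-HTP 230 mg/kg i.p. injected immediately before. Head twitches counted; mean ± SEM, Dunnett's test vs control.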

In series [11] the test system is Mus musculus. Kind of series: Antinociceptive activity in Albino Swiss mouse assessed as inhibition of acetic acid-induced writhing response at 0.1 ED50, ip administered 60 mins prior to test measured for 10 mins in presence of opioid receptor antagonist naloxone. Format: functional, organism-based.
Series [12] concerns Mus musculus. Description: Inhibition of 5-HTP-induced head twitch response in ddY mouse at >=1 mg/kg, po administered 1 hr before 5-HTP injection measured after 30 mins relative to untreated control. Format: functional.
The subject of series [13] is Mus musculus. Description: Inhibition of amphetamine-induced hyperlocomotion in Albino Swiss mouse at 0.1 ED50, ip administered 60 mins prior to test measured for 30 mins by photoresistor actometer analysis. Format: functional. Summed up: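 Single male Albino Swiss mice; compound i.p. 60 min and amphetamine 5 mg/kg s.c. 30 min before test. Photoresistor actometers (circular cage, two light beams) counted beam crossings over 30 min; mean ± SEM, Dunnett's test vs control.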

Series [14] deals with Mus musculus. Description: Antinociceptive activity in Albino Swiss mouse assessed as inhibition of acetic acid-induced writhing response at 0.025 to 0.05 ED50, ip administered 60 mins prior to test measured for 10 mins. Format: functional, organism-based. The method in brief:
as §1

The subject of series [15] is Mus musculus. Kind of series: Antinociceptive activity in Albino Swiss mouse assessed as inhibition of acetic acid-induced writhing response at 0.05 ED50, ip administered 60 mins prior to test measured for 10 mins in presence of opioid receptor antagonist naloxone. Format: functional, organism-based.
Series [16] deals with Mus musculus. Kind of series: Anticonvulsant activity in Albino Swiss mouse assessed as protection against pentetrazol-induced tonic seizure at 0.1 ED50, ip administered 60 mins prior to test relative to untreated control. In kind it is functional. The method in brief:
(§3)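 Male Albino Swiss mice (18-30 g); compound given i.p. as suspension in 0.5% methylcellulose 60 min before test; pentylenetetrazole 110 mg/kg s.c. Scored as number of mice with clonic seizures, tonic convulsions and deaths per animals tested; Fisher's exact test vs solvent control.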

The subject of series [17] is Mus musculus. Kind of series: Anticonvulsant activity in Albino Swiss mouse assessed as protection against pentetrazol-induced clonic seizure at 0.1 ED50, ip administered 60 mins prior to test relative to untreated control. In kind it is functional. Summed up:
as §3

The test system of series [18] is Mus musculus. Description: Protection against pentetrazol-induced mortality in Albino Swiss mouse at 0.05 ED50, ip administered 60 mins prior to test. Format: functional, organism-based. Summed up:
as §3

Series [19] concerns Mus musculus. Kind of series: Decrease in body temperature in Albino Swiss mouse at 0.1 ED50, ip administered 60 mins before test measured 60 to 120 mins post dose. Format: functional, organism-based. The method in brief:
(§4)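 Normothermic male Albino Swiss mice; rectal temperature by thermistor thermometer. Baseline taken as mean of readings at 60 and 30 min before dosing; i.p. dose (0.1 ED50, 0.5% methylcellulose vehicle) then readings at 30, 60, 90, 120 min (to 180 min for some). Change = final minus initial; Bonferroni post hoc test.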

Series [20] deals with Mus musculus. Description: Increase in body temperature in Albino Swiss mouse at 0.1 ED50, ip administered 60 mins before test measured 30 to 90 mins post dose. In kind it is functional, organism-based. The method in brief: as §4
In series [21] the test system is Mus musculus. Kind of series: Protection against pentetrazol-induced mortality in Albino Swiss mouse at 0.1 ED50, ip administered 60 mins prior to test relative to untreated control. In kind it is functional. The method in brief:
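Male Albino Swiss mice (18–30 g). Compound given i.p. as suspension in 0.5% methylcellulose (10 mL/kg), 60 min before test; controls got vehicle. Dose expressed as fraction of ED50 (loss of righting reflex within 48 h). Convulsions induced by pentylenetetrazole 110 mg/kg s.c.; dead animals counted per group (n=10; control n=16). Significance vs control by Fisher's exact test.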

In series [22] the test system is Mus musculus. Description: Anticonvulsant activity in Albino Swiss mouse assessed as protection against pentetrazol-induced clonic seizure at 0.05 ED50, ip administered 60 mins prior to test relative to untreated control. Format: functional, organism-based. Summed up: as §3
For series [23], the system named is Mus musculus. Description: Effect on body temperature in Albino Swiss mouse at 0.1 ED50, ip administered 60 mins before test measured 30 to 180 mins post dose. Format: functional, organism-based. Summed up:
as §4

Sequence of 5-hydroxytryptamine receptor 2A (P14842 whole entry): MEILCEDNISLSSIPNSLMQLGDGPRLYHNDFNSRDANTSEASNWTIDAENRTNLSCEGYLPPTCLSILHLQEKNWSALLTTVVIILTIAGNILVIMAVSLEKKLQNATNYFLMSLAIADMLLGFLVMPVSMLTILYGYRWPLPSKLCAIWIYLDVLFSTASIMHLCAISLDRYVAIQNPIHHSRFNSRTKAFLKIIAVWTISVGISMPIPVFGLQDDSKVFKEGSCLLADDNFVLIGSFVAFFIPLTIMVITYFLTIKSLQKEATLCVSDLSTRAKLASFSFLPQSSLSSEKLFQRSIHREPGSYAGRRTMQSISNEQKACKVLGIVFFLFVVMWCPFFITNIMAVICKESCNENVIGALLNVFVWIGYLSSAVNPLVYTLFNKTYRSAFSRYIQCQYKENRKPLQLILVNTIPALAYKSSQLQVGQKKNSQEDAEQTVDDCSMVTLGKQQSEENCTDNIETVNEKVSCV

By Ki is commonly meant the dissociation constant of the complex between target and ligand, obtained from inhibition or displacement. For orientation: ED50 means the dose that gives a 50% effect, or the effect in half of the subjects. Regarding `FC(F)(F)c1cccc(NC(=S)Nc2ccccc2Cl)c1`, the inhibition entry in series [1] and in series [11] was “Active” in each case. Moreover, the Ki in series [2] and in series [3] was above 10 µM in each case. Also, the Activity result in series [4] is “Non-toxic”; in [5], “Non-toxic”; in [6] it was “Non-toxic”; in series [7], “Non-toxic”; in series [9] it was “Toxic”. In addition, in [8], the ED50 came out at 2000 mg/kg. The “inhibition (INH)” value in series [10] is on record as 72.4%.

On to `Cc1nc2sccn2c(=O)c1CCN1CCC(=C(c2ccc(F)cc2)c2ccc(F)cc2)CC1` [RITANSERIN], for which, in series [12], the “inhibition (INH)” value was above 80%.

Turning to `O=C(NC(=S)Nc1ccc(Cl)c([N+](=O)[O-])c1)c1ccccc1`, the Ki in series [2] and in series [3] was above 10 µM each time. The Activity entry in series [9] was “Non-toxic”.

Regarding `O=[N+]([O-])c1cc(NC(=S)NCc2ccccc2)ccc1Cl`, the inhibition entry in series [1], in series [14] and in [15] was “Active” throughout. Also, the Ki in [2] and in series [3] was above 10 µM throughout. Besides, the inhibition entry in series [13] is “inactive”. Further, the Activity entry in [4] is given as “Non-toxic”; in [5], “Non-toxic”; in series [6] it was “Non-toxic”; in [7], “Non-toxic”; in series [9] it was “Non-toxic”; in [16], 43.75%. In addition, the Activity in series [17] amounted to 43.75%. Further, the 50% effective dose (ED50) in series [8] is 909 mg/kg. Besides, the “inhibition (INH)” value in series [10] was 70.5%. Besides, the result in series [18] and in series [19] was Active.

As for `O=[N+]([O-])c1cc(NC(=S)Nc2ccccc2)ccc1Cl`, the Ki in series [2] and in series [3] was above 10 µM each time.

As for `O=[N+]([O-])c1cc(NC(=S)Nc2ccccc2Cl)ccc1Cl`, the inhibitory constant (Ki) in series [2] and in [3] was above 10 µM throughout. In [9], the Activity result is listed as “Non-toxic”.

For `COc1ccc(NC(=S)Nc2cccc(C(F)(F)F)c2)cc1`, the Ki in series [2] and in series [3] was above 10 µM in each case. Also, in series [13], the inhibition entry was “Active”. For the same compound, the Activity entry in [4], in series [5], in series [6], in series [7] and in series [9] was “Non-toxic” in each case. Moreover, the ED50 in series [8] was found to be 771.4 mg/kg. Moreover, the inhibition entry in [10] is “inactive”. For the same compound, the result in [17] was inactive. Also, in series [20], the outcome was Active.

Take `FC(F)(F)c1cccc(NC(=S)NCCc2ccccc2)c1`: the inhibition result in [1], in [14] and in [15] was “Active” throughout. The Ki in series [2] and in [3] was above 10 µM throughout. Moreover, in series [13], the “inhibition (INH)” value worked out at 42.48%. Moreover, the Activity entry is reported as “Non-toxic” in [4]; “Non-toxic” in [5]; “Non-toxic” in series [6]; “Non-toxic” in [7]; “Non-toxic” in series [9]; 46.66% in series [16]. The compound also registered an Activity in series [21] of 48.33%. In series [8], the 50% effective dose (ED50) stood at 709.6 mg/kg. The inhibition result in series [10] was “inactive”. Besides, the outcome in series [22] and in series [23] was inactive.
